Data set [1] concerns Staphylococcus aureus. The experiment in a line: Antibacterial activity against methicillin-resistant Staphylococcus aureus by NCCLS method. The data set is classed as functional, organism-based. In short, it runs like this: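 MRSA tested in vitro by CLSI (formerly NCCLS) broth microdilution. Samples were diluted in 0.9% saline and run in duplicate in 96-well microplates. Cell suspension was added to reach the target inoculum, with media and solvent controls included. IC50 was taken from percent growth plotted against concentration. MIC was the lowest concentration with no detectable growth; MBC was the lowest concentration that killed the organism.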

For data set [2], the system named is Cryptococcus neoformans. As to the kind of experiment: Antifungal activity against Cryptococcus neoformans at 100 ug/ml by NCCLS method. The data set is classed as functional, organism-based.
Data set [3] deals with Pseudomonas aeruginosa. The experiment in a line: Antibacterial activity against Pseudomonas aeruginosa at 100 ug/ml by NCCLS method. The data set is classed as functional, organism-based.
For data set [4], the system named is Mycobacterium intracellulare. The experiment in a line: Antibacterial activity against Mycobacterium intracellular at 100 ug/ml by NCCLS method. The format is functional, organism-based.
Data set [5] concerns Staphylococcus aureus. The experiment in a line: Antibacterial activity against Staphylococcus aureus by NCCLS method. The data set is classed as functional, organism-based. In short, it runs like this: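 Microdilution per CLSI (formerly NCCLS). Samples run in duplicate, diluted in 0.9% saline in 96-well plates, then microbial suspensions added to reach the target inocula. Media and solvent controls in every assay. IC50 read from a plot of percent growth against concentration. MIC taken as the lowest concentration with no detectable growth; MBC as the lowest concentration that kills the organism.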

The test system of data set [6] is Escherichia coli. As to the kind of experiment: Antibacterial activity against Escherichia coli at 100 ug/ml by NCCLS method. The data set is classed as functional, organism-based.
The subject of data set [7] is Candida albicans. As to the kind of experiment: Antifungal activity against Candida albicans at 100 ug/ml by NCCLS method. The data set is classed as functional, organism-based.
For data set [8], the system named is Vero. The experiment in a line: Cytotoxicity against african green monkey Vero cells up to 100 ug/ml. The format is cell-based. To be noted: chlorocebus sabaeus.
Data set [9] deals with Aspergillus fumigatus. As to the kind of experiment: Antifungal activity against Aspergillus fumigatus at 100 ug/ml by NCCLS method. The data set is classed as functional, organism-based.
The subject of data set [10] is Staphylococcus aureus. The experiment in a line: Antibacterial activity against methicillin-resistant Staphylococcus aureus at 100 ug/ml by NCCLS method. The format is functional, organism-based.
For data set [11], the system named is Staphylococcus aureus. As to the kind of experiment: Antibacterial activity against Staphylococcus aureus infected in CD1 mouse thigh muscle assessed as reduction in colony formation unit at 3.0 mg/kg, ip administered 2 hrs after infection measured after 48 hrs relative to control. The data set is classed as functional, Muscle tissue. To be noted: route intraperitoneal. Also on record: scale not given: the % may be the effect or the level left. In short, it runs like this:
(§1)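 Neutropenic thigh infection in CD-1 mice. Neutropenia induced by cyclophosphamide 100 mg/kg ip on days -4 and -1. Each rear thigh inoculated im with MRSA, 1.5 × 10⁶ cfu in 50 μL. n = 2 mice per group, each thigh a data point. Compound given ip starting 2 h post-inoculation; saline and vancomycin controls. Sacrifice at 48 h; thighs weighed, homogenized in 5.0 mL saline, plated for cfu/g tissue.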

The subject of data set [12] is Staphylococcus aureus. As to the kind of experiment: Antibacterial activity against Staphylococcus aureus infected in CD1 mouse thigh muscle assessed as reduction in colony forming unit at 15 mg/kg, ip administered 2 hrs after infection measured after 48 hrs relative to control. The data set is classed as functional, Muscle tissue. More on the design: scale not given: the % may be the effect or the level left. To be noted: route intraperitoneal. The method, boiled down:
as §1

In data set [13] the test system is Mus musculus. The experiment in a line: Toxicity in CD1 mouse up to 20 mg/kg, ip after 2 days. The data set is classed as organism-based. More on the design: dose 20 mg/kg, route intraperitoneal. To be noted: in vivo, 48 h. In short, it runs like this: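 Preliminary tolerance study: CD-1 mice dosed ip daily for 2 days at up to 20 mg/kg and watched for untoward effects.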

The test system of data set [14] is Staphylococcus aureus. As to the kind of experiment: Antibacterial activity against Staphylococcus aureus infected in CD1 mouse thigh muscle assessed as reduction in colony forming unit at 3.0 mg/kg, ip administered 2 hrs after infection measured after 48 hrs. To be noted: route intraperitoneal. The data set is classed as functional, Muscle tissue. The method, boiled down: as §1

Data set [15] concerns Staphylococcus aureus. The experiment in a line: Antibacterial activity against Staphylococcus aureus infected in CD1 mouse thigh muscle assessed as reduction in colony forming unit at 15 mg/kg, ip administered 2 hrs after infection measured after 48 hrs. The format is functional, Muscle tissue. To be noted: route intraperitoneal. In short, it runs like this: as §1

Experimental findings from ChEMBL document CHEMBL1153731, “Methicillin-resistant Staphylococcus aureus (MRSA)-active metabolites from Platanus occidentalis (American Sycamore)” (J Nat Prod, 2009) are described below.

In brackets after ≈: the same amount, converted by molar mass. Activity calls are given as the source filed them. No cut-off for these calls is given here.

In the case of `Cc1onc(-c2ccccc2Cl)c1C(=O)N[C@@H]1C(=O)N2[C@@H]1SC(C)(C)[C@@H]2C(=O)O` [CLOXACILLIN], the IC50 in data set [1] came to 8.9 µg/mL (≈ 20.4 µM).

In the case of `C[C@@H]1O[C@@H](Oc2c(-c3ccc(O)cc3)oc3cc(O)cc(O)c3c2=O)[C@H](OC(=O)/C=C/c2ccc(O)cc2)[C@H](OC(=O)/C=C\c2ccc(O)cc2)[C@H]1O`, the result in [2], in data set [3], in data set [4], in data set [6], in data set [7] and in data set [9] was inactive. In addition, the figures for the half-maximal inhibitory concentration (IC50) in data set [1] and in data set [5] were 0.8 µg/mL (≈ 1.1 µM) and 1.6 µg/mL (≈ 2.21 µM), respectively. The MIC in data set [1] stood at 1.7 µg/mL (≈ 2.35 µM); in data set [5] it was 5.8 µg/mL (≈ 8 µM). For the same molecule, the Activity entry in [8] was “Non-toxic”.

On to `COc1cccc(OC)c1C(=O)N[C@@H]1C(=O)N2[C@@H]1SC(C)(C)[C@@H]2C(=O)O` [METHICILLIN], for which, in data set [10], the IC50 entry is “Not Active” and the MIC result is “inactive”. In data set [5], the IC50 is 0.4 µg/mL (≈ 1.05 µM) and the MIC stood at 2.5 µg/mL (≈ 6.57 µM).

Turning to `C[C@@H]1O[C@@H](Oc2c(-c3ccc(O)cc3)oc3cc(O)cc(O)c3c2=O)[C@H](OC(=O)/C=C\c2ccc(O)cc2)[C@H](OC(=O)/C=C/c2ccc(O)cc2)[C@H]1O`, the outcome in data set [2], in data set [3], in [4], in [6], in data set [7] and in data set [9] was inactive. In addition, the results for the 50% inhibitory concentration (IC50) in data set [1] and in [5] were 0.7 µg/mL (≈ 0.966 µM) and 1.4 µg/mL (≈ 1.93 µM), respectively. Further, the MIC was 1.3 µg/mL (≈ 1.79 µM) in [1] and 3.8 µg/mL (≈ 5.24 µM) in data set [5]. Moreover, in data set [8], the Activity entry is recorded as “Non-toxic”.

In the case of `O=C(O)c1cn(C2CC2)c2cc(N3CCNCC3)c(F)cc2c1=O` [CIPROFLOXACIN], the MIC in data set [1] worked out at 0.3 µg/mL (≈ 0.905 µM); in data set [5], 0.4 µg/mL (≈ 1.21 µM).

Turning to `C[C@@H]1O[C@@H](Oc2c(-c3ccc(O)cc3)oc3cc(O)cc(O)c3c2=O)[C@H](OC(=O)/C=C/c2ccc(O)cc2)[C@H](OC(=O)/C=C/c2ccc(O)cc2)[C@H]1O`, the Activity is 67% in [11]; 78% in data set [12]; “Non-toxic” in data set [13]; 2.6 ×10⁷ /g in data set [14]; 1.8 ×10⁷ /g in [15]; “Non-toxic” in data set [8]. Further, the outcome in data set [2], in data set [3], in data set [4], in data set [6], in [7] and in data set [9] was inactive. The IC50 in data set [1] was 2 µg/mL (≈ 2.76 µM); in data set [5], 3.7 µg/mL (≈ 5.11 µM). Moreover, the MIC in data set [1] stood at 10 µg/mL (≈ 13.8 µM); in data set [5] it was 13.3 µg/mL (≈ 18.4 µM).

Regarding `CCN1CCN(C(=O)N[C@@H](C(=O)N[C@@H]2C(=O)N3[C@@H]2SC(C)(C)[C@@H]3C(=O)O)c2ccccc2)C(=O)C1=O` [PIPERACILLIN], in [10], the IC50 entry is “Not Active” and the MIC result was “inactive”.
